ChEMBL document CHEMBL4334522, “Optimization Strategy of Novel Peptide-Based Michael Acceptors for the Treatment of Human African Trypanosomiasis” (J Med Chem, 2019)
Calls of active or inactive are those of the source. The calls are words filed in the database; no cut-off is given here.

Experiments:
Procathepsin L [1] = target: T1, Procathepsin L (Homo sapiens, UniProt P07711); experiment: Inhibition of human Cathepsin L assessed as first-order rate constant using Cbz-Phe-Arg-AMC as substrate by fluorescence assay
Target sequence in this assay (P07711 114-333 limits assumed): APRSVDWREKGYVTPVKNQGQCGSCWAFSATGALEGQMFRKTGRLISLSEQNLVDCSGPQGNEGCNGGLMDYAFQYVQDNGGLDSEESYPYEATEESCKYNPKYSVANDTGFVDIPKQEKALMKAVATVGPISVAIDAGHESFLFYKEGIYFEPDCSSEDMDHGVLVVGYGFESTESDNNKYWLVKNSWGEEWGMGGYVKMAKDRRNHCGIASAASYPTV

[2] = target: Rhodesain (Trypanosoma brucei rhodesiense) (UniProt Q95PM0); experiment: Inhibition of Trypanosoma brucei rhodesiense rhodesain expressed in Pichia pastoris at 50 uM measured for 30 mins using Cbz-Phe-Arg-AMC as substrate by fluorescence assay relative to control
How it was run: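 Recombinant rhodesain screened with inhibitor at 50 µM against an equivalent DMSO negative control. AMC release from 10 µM Cbz-Phe-Arg-AMC was followed continuously for 30 min.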

[3] = target: Rhodesain (Trypanosoma brucei rhodesiense) (UniProt Q95PM0); experiment: Inhibition of Trypanosoma brucei rhodesiense rhodesain expressed in Pichia pastoris assessed as first-order rate constant measured for 30 mins using Cbz-Phe-Arg-AMC as substrate by fluorescence assay
How it was run: (§1)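 Continuous rhodesain assay using 7 inhibitor concentrations spanning minimal to full inhibition, with 10 µM Cbz-Phe-Arg-AMC. Buffer: 50 mM sodium acetate pH 5.5, 5 mM EDTA, 200 mM NaCl, 0.005% Brij 35; enzyme buffer had 5 mM DTT instead. Read at room temperature for 30 min, ex 380/em 460 nm. kobs came from fitting progress curves to F = A(1−exp(−kobs·t)) + B. Fitting kobs against [I] hyperbolically gave kinac and Kiapp. Kiapp was corrected by (1+[S]/Km) with Km 0.9 µM, and k2nd = kinac/Ki. Each assay was run twice in duplicate.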

Rhodesain = Rhodesain (Trypanosoma brucei rhodesiense, UniProt Q95PM0); experiment: Inhibition of Trypanosoma brucei rhodesiense rhodesain expressed in Pichia pastoris assessed as inhibition constant measured for 30 mins using Cbz-Phe-Arg-AMC as substrate by fluorescence assay
How it was run: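 Recombinant rhodesain, continuous fluorimetric assay with Cbz-Phe-Arg-AMC at 10 µM, ex 380/em 460 nm, read 30 min at room temperature. Buffer: 50 mM sodium acetate pH 5.5, 5 mM EDTA, 200 mM NaCl, 0.005% Brij 35; enzyme buffer has 5 mM DTT. Seven inhibitor concentrations. kobs from progress-curve fits, hyperbolic fit gives Kiapp, corrected with Km 0.9 µM to Ki. Two independent assays in duplicate.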

[4] = target: Rhodesain (Trypanosoma brucei rhodesiense) (UniProt Q95PM0); experiment: Inhibition of Trypanosoma brucei rhodesiense rhodesain expressed in Pichia pastoris assessed as second order rate constant obtained from ratio of Kinact to Ki measured for 30 mins using Cbz-Phe-Arg-AMC as substrate by fluorescence assay; how it was run: as §1
Procathepsin L [5] = target: T1, Procathepsin L; experiment: Inhibition of human Cathepsin L assessed as inhibition constant using Cbz-Phe-Arg-AMC as substrate by fluorescence assay
Target sequence in this assay (P07711 whole entry): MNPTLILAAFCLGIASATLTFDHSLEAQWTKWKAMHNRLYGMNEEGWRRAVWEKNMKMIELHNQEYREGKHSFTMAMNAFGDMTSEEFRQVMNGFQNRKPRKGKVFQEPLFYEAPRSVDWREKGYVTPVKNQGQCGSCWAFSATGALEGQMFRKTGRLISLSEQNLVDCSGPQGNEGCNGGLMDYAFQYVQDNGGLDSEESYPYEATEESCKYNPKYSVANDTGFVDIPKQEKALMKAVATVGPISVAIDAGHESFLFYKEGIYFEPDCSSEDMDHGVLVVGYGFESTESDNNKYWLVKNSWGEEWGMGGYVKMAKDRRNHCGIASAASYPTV

Procathepsin L [6] = target: T1, Procathepsin L; experiment: Inhibition of human Cathepsin L assessed as second order rate constant obtained from ratio of Kinact to Ki using Cbz-Phe-Arg-AMC as substrate by fluorescence assay
Target sequence in this assay (P07711 114-333 limits assumed): as the sequence (P07711 114-333 limits assumed) above

[7] = test system: Trypanosoma brucei brucei; experiment: Antitrypanosomal activity against blood stage form of Trypanosoma brucei brucei 449 incubated for 24 hrs by ATPlite assay; type: functional, organism-based; conditions: Trypanosoma brucei, 449, 24 h
How it was run: (§2)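 Bloodstream-form T. b. brucei 449 (Lister 427 descendant) cultured in HMI-9 with 10% FCS, penicillin/streptomycin and 0.2 µg/mL phleomycin at 37°C, 5% CO2. Cells seeded at 2500 cells/mL. Compounds from 5 mM stocks were serially diluted 1:2 to give 16.7 µM to 32.5 nM final. Controls: 0.3% DMSO (negative) and 10% DMSO (positive). Incubated 24 h or 48 h, in two separate triplicates. Viability read by ATPlite luminescence; EC50 taken from dose-response curves.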

[8] = test system: Trypanosoma brucei brucei; experiment: Antitrypanosomal activity against blood stage form of Trypanosoma brucei brucei 449 incubated for 48 hrs by ATPlite assay; type: functional, organism-based; conditions: Trypanosoma brucei, 449, 48 h; how it was run: as §2
[9] = target: Rhodesain (Trypanosoma brucei rhodesiense) (UniProt Q95PM0); experiment: Irreversible inhibition of Trypanosoma brucei rhodesiense rhodesain expressed in Pichia pastoris at 0.005 to 0.5 nM measured for 30 mins using Cbz-Phe-Arg-AMC as substrate by fluorescence assay; how it was run: as §1

Sequence of Rhodesain (Trypanosoma brucei rhodesiense) (Q95PM0 1-450): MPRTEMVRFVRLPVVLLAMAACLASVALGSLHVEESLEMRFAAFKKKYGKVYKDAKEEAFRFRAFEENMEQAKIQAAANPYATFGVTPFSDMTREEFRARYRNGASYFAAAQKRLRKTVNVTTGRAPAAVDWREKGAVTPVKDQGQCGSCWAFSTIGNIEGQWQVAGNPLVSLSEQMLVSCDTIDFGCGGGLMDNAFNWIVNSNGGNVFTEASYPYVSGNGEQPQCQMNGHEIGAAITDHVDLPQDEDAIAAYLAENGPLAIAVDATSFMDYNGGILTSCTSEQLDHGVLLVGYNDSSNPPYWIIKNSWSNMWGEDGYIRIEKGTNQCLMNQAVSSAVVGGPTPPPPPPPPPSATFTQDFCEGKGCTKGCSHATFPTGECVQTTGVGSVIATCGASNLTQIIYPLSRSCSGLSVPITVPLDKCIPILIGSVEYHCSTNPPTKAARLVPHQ
Sequence of Rhodesain (Q95PM0 whole entry): as the sequence (Q95PM0 1-450) above

SMILES	Kinact (Procathepsin L [1]) [min⁻¹]	inhibition [2] [%]	Kinact [3] [min⁻¹]	Ki (Rhodesain) [nM]	K [4] [×10³ /M/min]	Ki (Procathepsin L [5]) [nM]	K (Procathepsin L [6]) [×10³ /M/min]	EC50 [7] [nM]	EC50 [8] [nM]	inhibition [9]
CC(=O)/C=C/[C@H](CCc1ccccc1)NC(=O)[C@H](Cc1ccccc1)NC(=O)c1ccc(F)cc1F	0.0015	85 to 100	7e-05	0.0006	107000	35	52	740	670	–
CC(=O)/C=C/[C@H](CCc1ccccc1)NC(=O)[C@H](Cc1ccccc1)NC(=O)c1ccc2c(c1)OCO2	0.0016	85 to 100	0.0005	0.034	15300	10.2	157	5000	3700	–
CC(=O)/C=C/[C@H](CCc1ccccc1)NC(=O)[C@H](Cc1ccccc1)NC(=O)c1cccc(F)c1	0.0019	85 to 100	0.0032	0.023	149000	47	41	–	–	–
CCC(=O)/C=C/[C@H](CCc1ccccc1)NC(=O)[C@H](Cc1ccccc1)NC(=O)OCc1ccccc1	0.0071	85 to 100	0.00082	0.5	1800	108	67	–	–	–
CC(=O)/C=C/[C@H](CCc1ccccc1)NC(=O)[C@H](Cc1ccccc1)NC(=O)N1CCN(C)CC1	0.0047	85 to 100	0.00042	1.8	266	158	31	–	–	–
CC(=O)/C=C/[C@H](CCc1ccccc1)NC(=O)[C@H](Cc1ccccc1)NC(=O)c1ccc(F)cc1	0.0018	85 to 100	0.0009	0.0011	881000	1.5	1230	5100	3600	Active
CC(=O)/C=C/[C@H](CCc1ccccc1)NC(=O)[C@H](Cc1ccccc1)NC(=O)c1ccc2c(c1)OCCO2	0.0076	85 to 100	0.0043	0.74	7200	78.2	102	–	–	–
CC(=O)/C=C/[C@H](CCc1ccccc1)NC(=O)[C@H](Cc1ccccc1)NC(=O)c1ccc(C(F)(F)F)cc1	0.0015	85 to 100	0.00075	0.0044	175000	4.1	380	–	–	–
CC(=O)/C=C/[C@H](CCc1ccccc1)NC(=O)[C@H](Cc1ccccc1)NC(=O)c1ccc(Cl)cc1	0.0018	85 to 100	0.0008	0.029	29300	0.6	3030	4800	3200	–
CC(=O)/C=C/[C@H](CCc1ccccc1)NC(=O)[C@H](Cc1ccccc1)NC(=O)c1c(F)cccc1F	0.002	85 to 100	0.0012	0.0076	151000	230	8.9	–	–	–
CC(=O)/C=C/[C@H](CCc1ccccc1)NC(=O)[C@H](Cc1ccccc1)NC(=O)Cc1ccc2c(c1)OCO2	0.0053	85 to 100	0.00085	2.1	435	90.3	59	–	–	–
CC(=O)/C=C/[C@H](CCc1ccccc1)NC(=O)[C@H](Cc1ccccc1)NC(=O)N1CCOCC1	0.0039	85 to 100	0.00049	3.1	157	175	23	–	–	–
CC(=O)/C=C/[C@H](CCc1ccccc1)NC(=O)[C@H](Cc1ccccc1)NC(=O)c1ccccc1F	0.0011	85 to 100	0.0006	0.003	230000	5.3	313	–	–	–
CC(=O)/C=C/[C@H](CCc1ccccc1)NC(=O)[C@H](CCc1ccccc1)NC(=O)OCc1ccccc1	0.0056	85 to 100	0.00072	5.54	137	453	12	550	440	–
CC(=O)/C=C/[C@H](CCc1ccccc1)NC(=O)[C@H](Cc1ccccc1)NC(=O)c1cc(F)cc(F)c1	0.0022	85 to 100	0.0016	0.015	113000	14.8	156	4000	3400	–
